Measured values from ChEMBL document CHEMBL1135717, “Minor groove DNA binders as antimicrobial agents. 1. Pyrrole tetraamides are potent antibacterials against vancomycin resistant Enterococci [corrected] and methicillin resistant Staphylococcus aureus” (J Med Chem, 2002).
In brackets after ≈: the same amount, converted by molar mass.

How the values were obtained:
Nucleic Acid [1] = assay: DNA binding measured as Changes in the DNA melting temperature of an AT-rich dodecamer (CGATTATTAAGC) (GCTTAATAATCG) upon binding of an equimolar amount of compound; type: nucleic-acid assay
Outline: (§1)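 Melting monitored by UV absorbance at 260 nm in 10 mM HEPES pH 7.2, 0.1 mM EDTA, 50 mM NaCl. 12-bp AT-rich oligo at 5 μM mixed with compound at equimolar ratio. Temperature ramped 15 to 95 °C at 0.2 °C/min. Tm by derivative method, checked by hyperchromicity. ΔTm is Tm with compound minus Tm without. At least duplicate.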

Enterococcus [2] = assay: In vitro antimicrobial activity against Vancomycin resistant enterococcus strain BM4147; type: functional
Outline: (§2)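 Broth microdilution MIC per NCCLS M7-A4. Compounds dissolved fresh in DMSO as 10 mM stock, then diluted in BHI medium for VRE (BM4147, UCD3) or Mueller-Hinton medium for MRSA. Seven 1:2 serial dilutions gave test concentrations of 45.5 to 0.7 μM. MIC read by visual inspection of wells after 2 days.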

Enterococcus [3] = assay: In vitro antimicrobial activity against Vancomycin resistant enterococcus strain UCD-3; type: functional; outline: as §2
Staphylococcus aureus = assay: In vitro antimicrobial activity against Methicillin resistant Staphylococcus aureus; type: functional; outline: as §2
[4] = Toxicity assessed in human T-cells using a colorimetric cell proliferation assay.; type: cell-based
Outline: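 CCRF-CEM human leukemia T-cells in RPMI-1640 with 10% FBS and gentamicin 0.1 mg/mL, seeded at 4 × 10^4 cells/well. Compound added at start at 50, 25, 12.5 and 6.3 μM. WST-1 cleavage read by absorbance at 440 nm at 24, 48 and 72 h. Value reported as lowest % of no-compound control, typically 72 h at 50 μM. At least triplicate.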

Nucleic Acid [5] = assay: Changes in the DNA melting temperature of an AT-rich dodecamer (CGATTATTAAGC) (GCTTAATAATCG) upon binding of an equimolar amount of compound; type: nucleic-acid assay; outline: as §1

Compound | ΔTm (Nucleic Acid [1]) [°C] | MIC (Enterococcus [2]) [µM] | MIC (Enterococcus [3]) [µM] | MIC (Staphylococcus aureus) [µM] | NCC [4] [%] | ΔTm (Nucleic Acid [5])
CC(C)CCn1cc(NC(=O)c2ccc(C(=O)Nc3cc(C(=O)NCCN)n(CCC(C)C)c3)cc2)cc1C(=O)NCCN | 20 | 11.4 (≈ 6.92 µg/mL) | 11.4 (≈ 6.92 µg/mL) | 2.8 (≈ 1.7 µg/mL) | 24 | –
CN=C(CCNC(=O)c1cc(NC(=O)c2ccc(C(=O)Nc3cc(C(=O)NCCC(=NC)NC)n(CCC(C)C)c3)cc2)cn1CCC(C)C)NC | – | – | – | – | 50 | –
CNC(=N)CCNC(=O)c1cc(NC(=O)c2ccc(C(=O)Nc3cc(C(=O)NCCC(=N)NC)n(CCC(C)C)c3)cc2)cn1CCC(C)C | – | – | – | – | 78 | –
CC(C)CCn1cc(NC(=O)C2CCC(C(=O)Nc3cc(C(=O)NCCC(=N)N)n(CCC(C)C)c3)CC2)cc1C(=O)NCCC(=N)N (stereo not given) | 11 | > 45.5 | > 45.5 | 11.4 (≈ 7.6 µg/mL) | 88 | –
Cn1cc(NC(=O)c2cc(NC(=O)c3cc(NC=O)cn3C)cn2C)cc1C(=O)NCCC(=N)N [STALLIMYCIN] | – | > 45.5 | > 45.5 | > 45.5 | 79 | 26
CC(C)CCn1cc(NC(=O)CCCCC(=O)Nc2cc(C(=O)NCCC(=N)N)n(CCC(C)C)c2)cc1C(=O)NCCC(=N)N | 10 | > 45.5 | > 45.5 | > 45.5 | 87 | –
Cc1cc(C(=O)Nc2cc(C(=O)NCCC(=N)N)n(CCC(C)C)c2)ccc1C(=O)Nc1cc(C(=O)NCCC(=N)N)n(CCC(C)C)c1 | 24 | 1.4 (≈ 0.945 µg/mL) | 1.4 (≈ 0.945 µg/mL) | 0.7 (≈ 0.472 µg/mL) | 38 | –
CC(C)CCn1cc(NC(=O)c2ccc(C(=O)Nc3cc(C(=O)NCCC(=N)N)n(CCC(C)C)c3)nc2)cc1C(=O)NCCC(=N)N | 25 | 0.7 (≈ 0.463 µg/mL) | 1.4 (≈ 0.927 µg/mL) | 1.4 (≈ 0.927 µg/mL) | 3 | –
N=C(N)CCNC(=O)c1cc(NC(=O)c2cnc(C(=O)Nc3cc(C(=O)NCCC(=N)N)n(CC4CC4)c3)cn2)cn1CC1CC1 | 23 | 2.8 (≈ 1.77 µg/mL) | 5.7 (≈ 3.6 µg/mL) | 2.8 (≈ 1.77 µg/mL) | 90 | –
CC(C)CCn1cc(NC(=O)c2ccc(C(=O)Nc3cc(C(=O)NCCC(=N)N)n(CCC(C)C)c3)cc2)cc1C(=O)NCCC(=N)N | – | 0.7 (≈ 0.463 µg/mL) | 0.7 (≈ 0.463 µg/mL) | 1.4 (≈ 0.925 µg/mL) | 4 | 28
CC(C)CCn1cc(NC(=O)c2ccc(C(=O)Nc3cc(C(=O)NCCC(=N)N)n(CCC(C)C)c3)c3ccccc23)cc1C(=O)NCCC(=N)N | 20 | 2.8 (≈ 1.99 µg/mL) | 5.7 (≈ 4.05 µg/mL) | 2.8 (≈ 1.99 µg/mL) | 15 | –
N=C(N)CCNC(=O)c1cc(NC(=O)c2ccc(C(=O)Nc3cc(C(=O)NCCC(=N)N)n(CC4CC4)c3)nc2)cn1CC1CC1 | 27 | 1.4 (≈ 0.882 µg/mL) | 2.8 (≈ 1.76 µg/mL) | 1.4 (≈ 0.882 µg/mL) | 82 | –
CCC/N=C(\N)CCNC(=O)c1cc(NC(=O)c2ccc(C(=O)Nc3cc(C(=O)NCC/C(N)=N/CCC)n(CCC(C)C)c3)cc2)cn1CCC(C)C | 26 | 1.4 (≈ 1.04 µg/mL) | 1.4 (≈ 1.04 µg/mL) | 1.4 (≈ 1.04 µg/mL) | 15 | –
CC/N=C(\N)CCNC(=O)c1cc(NC(=O)c2ccc(C(=O)Nc3cc(C(=O)NCC/C(N)=N/CC)n(CCC(C)C)c3)cc2)cn1CCC(C)C | 27 | 1.4 (≈ 1 µg/mL) | 1.4 (≈ 1 µg/mL) | 1.4 (≈ 1 µg/mL) | 74 | –
N=C(N)CCNC(=O)c1cc(NC(=O)c2ccc(C(=O)Nc3cc(C(=O)NCCC(=N)N)n(CC4CC4)c3)c([N+](=O)[O-])c2)cn1CC1CC1 | 28 | 2.8 (≈ 1.89 µg/mL) | 2.8 (≈ 1.89 µg/mL) | 1.4 (≈ 0.943 µg/mL) | 87 | –
Cc1cc(C(=O)Nc2cc(C(=O)NCCC(=N)N)n(CC3CC3)c2)ccc1C(=O)Nc1cc(C(=O)NCCC(=N)N)n(CC2CC2)c1 | 26 | 2.8 (≈ 1.8 µg/mL) | 2.8 (≈ 1.8 µg/mL) | 2.8 (≈ 1.8 µg/mL) | 87 | –
CC(C)CCn1cc(NC(=O)c2ccc(C(=O)Nc3cc(C(=O)NCCC(=N)N)n(CCC(C)C)c3)c([N+](=O)[O-])c2)cc1C(=O)NCCC(=N)N | 25 | 1.4 (≈ 0.988 µg/mL) | 1.4 (≈ 0.988 µg/mL) | 1.4 (≈ 0.988 µg/mL) | 42 | –
CC(C)CCn1cc(NC(=O)c2ccc3cc(C(=O)Nc4cc(C(=O)NCCC(=N)N)n(CCC(C)C)c4)ccc3c2)cc1C(=O)NCCC(=N)N | 24 | > 45.5 | > 45.5 | > 45.5 | 0 | –
CC(C)CCn1cc(NC(=O)c2ccc(C(=O)Nc3cc(C(=O)NCCN=C(N)N)n(CCC(C)C)c3)cc2)cc1C(=O)NCCN=C(N)N | 25 | 1.4 (≈ 0.967 µg/mL) | 1.4 (≈ 0.967 µg/mL) | 0.7 (≈ 0.484 µg/mL) | 5 | –
CC(C)CCn1cc(NC(=O)c2ccc(C(=O)Nc3cc(C(=O)NCCC4=NCCCN4)n(CCC(C)C)c3)cc2)cc1C(=O)NCCC1=NCCCN1 | 28 | 0.7 (≈ 0.519 µg/mL) | 0.7 (≈ 0.519 µg/mL) | 0.7 (≈ 0.519 µg/mL) | 51 | –
N=C(N)CCNC(=O)c1cc(NC(=O)c2ccc(C(=O)Nc3cc(C(=O)NCCC(=N)N)n(CC4CC4)c3)cc2)cn1CC1CC1 | 28 | 2.8 (≈ 1.76 µg/mL) | 0.7 (≈ 0.44 µg/mL) | 1.4 (≈ 0.88 µg/mL) | 72 | –
CC(C)CCn1cc(NC(=O)C2=CC=C(C(=O)Nc3cc(C(=O)NCCC(=N)N)n(CCC(C)C)c3)CC2)cc1C(=O)NCCC(=N)N | 26 | 1.4 (≈ 0.928 µg/mL) | 1.4 (≈ 0.928 µg/mL) | 0.7 (≈ 0.464 µg/mL) | 23 | –
C/N=C(\N)CCNC(=O)c1cc(NC(=O)c2ccc(C(=O)Nc3cc(C(=O)NCC/C(N)=N/C)n(CCC(C)C)c3)cc2)cn1CCC(C)C | 28 | 1.4 (≈ 0.964 µg/mL) | 1.4 (≈ 0.964 µg/mL) | 0.7 (≈ 0.482 µg/mL) | – | –
Cc1cc(C(=O)Nc2cc(C(=O)NCCC(=N)N)n(CCC(C)C)c2)c(C)cc1C(=O)Nc1cc(C(=O)NCCC(=N)N)n(CCC(C)C)c1 | 12 | > 45.5 | > 45.5 | 11.4 (≈ 7.85 µg/mL) | 75 | –
C/N=C(/CCNC(=O)c1cc(NC(=O)c2ccc(C(=O)Nc3cc(C(=O)NCC/C(=N/C)NC)n(CCC(C)C)c3)cc2)cn1CCC(C)C)NC | 26 | 1.4 (≈ 1 µg/mL) | 1.4 (≈ 1 µg/mL) | 1.4 (≈ 1 µg/mL) | – | –
N=C(N)CCNC(=O)c1cc(NC(=O)c2ccc(C(=O)Nc3cc(C(=O)NCCC(=N)N)n(CC4CC4)c3)s2)cn1CC1CC1 | 27 | 1.4 (≈ 0.889 µg/mL) | 2.8 (≈ 1.78 µg/mL) | 1.4 (≈ 0.889 µg/mL) | 65 | –
CC(C)CCn1cc(NC(=O)c2ccnc(C(=O)Nc3cc(C(=O)NCCC(=N)N)n(CCC(C)C)c3)c2)cc1C(=O)NCCC(=N)N | 11 | 22.7 (≈ 15 µg/mL) | 22.7 (≈ 15 µg/mL) | 2.8 (≈ 1.85 µg/mL) | 6 | –
CC(C)CCn1cc(NC(=O)c2cnc(C(=O)Nc3cc(C(=O)NCCC(=N)N)n(CCC(C)C)c3)cn2)cc1C(=O)NCCC(=N)N | 20 | 2.8 (≈ 1.86 µg/mL) | 2.8 (≈ 1.86 µg/mL) | 2.8 (≈ 1.86 µg/mL) | 32 | –
N=C(N)CCNC(=O)c1cc(NC(=O)c2cc(C(=O)Nc3cc(C(=O)NCCC(=N)N)n(CC4CC4)c3)[nH]n2)cn1CC1CC1 | 26 | 5.7 (≈ 3.53 µg/mL) | 5.7 (≈ 3.53 µg/mL) | 2.8 (≈ 1.73 µg/mL) | 88 | –
